Values after ≈ are worked out from the molar mass of the structure shown.

For one data set, the target named is DNA gyrase (Escherichia coli, UniProt P0AES4+P0AES6). In words: Inhibition of Escherichia coli DNA gyrase using fluorescence-tagged DNA by fluorescenct polarization assay. The class given is protein-complex assay. A digest of the protocol: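 E. coli DNA gyrase supercoiling assay. The read-out was differential binding of a fluorescence-tagged DNA to relaxed versus supercoiled DNA, giving IC50.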
Take `CC1CN2c3c(cc4c(C5CC5)noc4c3F)CC3(C(=O)NC(=O)NC3=O)C2C(C)O1` (racemic): the IC50 came to 340 nM.

`Cc1noc2c(F)c3c(cc12)CC1(C(=O)NC(=O)NC1=O)C1C(C)CC(C)CN31` (racemic) returned an IC50 of 340 nM. This counts as sub-micromolar.

`COCc1noc2c(F)c3c(cc12)CC1(C(=O)NC(=O)NC1=O)C1C(C)OC(C)CN31` (racemic) came in with a 50% inhibitory concentration (IC50) of 1600 nM.

As for `Cc1noc2c(Cl)c3c(cc12)CC1(C(=O)NC(=O)NC1=O)C1C(C)OC(C)CN31` (racemic), the IC50 came to 370 nM.

Test system in the next data set: not listed separately
Put plainly: Fraction unbound in human plasma at 10 uM after 16 hrs by LC-MS/MS analysis. The data set is classed as ADME, cell-free. A digest of the protocol: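 Compound at 10 μM in human, rat or mouse plasma, equilibrium dialysis against buffer at 37 °C for 16 h. Buffer and plasma concentrations measured by LC-MS/MS, and the free fraction taken from their ratio.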
In turn, `CC1CN2c3c(cc4c(C5CC5)noc4c3F)CC3(C(=O)NC(=O)NC3=O)C2C(C)O1` (racemic) returned a fraction unbound at 16 h, 10 µM of 0.052.

For `Cc1noc2c(F)c3c(cc12)CC1(C(=O)NC(=O)NC1=O)C1C(C)CC(C)CN31` (racemic), the fraction unbound at 16 h, 10 µM is less than 0.01.

Compound `COCc1noc2c(F)c3c(cc12)CC1(C(=O)NC(=O)NC1=O)C1C(C)OC(C)CN31` (racemic) yielded a free fraction (fraction unbound) at 16 h, 10 µM of 0.096.

Regarding `Cc1noc2c(Cl)c3c(cc12)CC1(C(=O)NC(=O)NC1=O)C1C(C)OC(C)CN31` (racemic), the fraction unbound at 16 h, 10 µM was found to be 0.03.

Test system in another data set: not listed separately
In words: Solubility of the compound. The class given is physicochemical.
`CC1CN2c3c(cc4c(C5CC5)noc4c3F)CC3(C(=O)NC(=O)NC3=O)C2C(C)O1` (racemic): the solubility was 29 µM (≈ 12.4 µg/mL).

In turn, `Cc1noc2c(F)c3c(cc12)CC1(C(=O)NC(=O)NC1=O)C1C(C)CC(C)CN31` (racemic) displayed a solubility of less than 1 µM.

Take `COCc1noc2c(F)c3c(cc12)CC1(C(=O)NC(=O)NC1=O)C1C(C)OC(C)CN31` (racemic): the solubility was 180 µM (≈ 77.8 µg/mL).

Compound `Cc1noc2c(Cl)c3c(cc12)CC1(C(=O)NC(=O)NC1=O)C1C(C)OC(C)CN31` (racemic) gave a solubility of 330 µM (≈ 138 µg/mL). This solubility lies about 1.8-fold higher than the previous one.

Another data set has as its system Streptococcus pneumoniae. In words: Antimicrobial activity against Streptococcus pneumoniae by broth microdilution method. The class given is functional. A digest of the protocol: (§1)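 Broth microdilution following CLSI guidelines. Values under 12.5 μM are averages of three or more replicates.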
For the compound `CC1CN2c3c(cc4c(C5CC5)noc4c3F)CC3(C(=O)NC(=O)NC3=O)C2C(C)O1` (racemic), the MIC stood at 25 µM (≈ 10.7 µg/mL).

`Cc1noc2c(F)c3c(cc12)CC1(C(=O)NC(=O)NC1=O)C1C(C)CC(C)CN31` (racemic) returned an MIC of 100 µM (≈ 40 µg/mL).

Take `COCc1noc2c(F)c3c(cc12)CC1(C(=O)NC(=O)NC1=O)C1C(C)OC(C)CN31` (racemic): the MIC came to 12 µM (≈ 5.19 µg/mL).

Take `Cc1noc2c(Cl)c3c(cc12)CC1(C(=O)NC(=O)NC1=O)C1C(C)OC(C)CN31` (racemic): the MIC turned out to be 50 µM (≈ 20.9 µg/mL).

For another data set, the system named is Streptococcus pyogenes. Put plainly: Antimicrobial activity against Streptococcus pyogenes by broth microdilution method. The class given is functional. An outline of the steps: as §1
With `CC1CN2c3c(cc4c(C5CC5)noc4c3F)CC3(C(=O)NC(=O)NC3=O)C2C(C)O1` (racemic), the MIC was 6.2 µM (≈ 2.66 µg/mL).

On to `Cc1noc2c(F)c3c(cc12)CC1(C(=O)NC(=O)NC1=O)C1C(C)CC(C)CN31` (racemic), for which the MIC is 200 µM (≈ 80.1 µg/mL).

Turning to `COCc1noc2c(F)c3c(cc12)CC1(C(=O)NC(=O)NC1=O)C1C(C)OC(C)CN31` (racemic), the MIC turned out to be 6.2 µM (≈ 2.68 µg/mL).

As to `Cc1noc2c(Cl)c3c(cc12)CC1(C(=O)NC(=O)NC1=O)C1C(C)OC(C)CN31` (racemic), the MIC is 25 µM (≈ 10.5 µg/mL).

The next data set has as its system Staphylococcus aureus. Put plainly: Antimicrobial activity against methicillin-sensitive Staphylococcus aureus by broth microdilution method. The class given is functional. An outline of the steps: as §1
The compound `CC1CN2c3c(cc4c(C5CC5)noc4c3F)CC3(C(=O)NC(=O)NC3=O)C2C(C)O1` (racemic) returned an MIC of 1.6 µM (≈ 0.685 µg/mL).

With `Cc1noc2c(F)c3c(cc12)CC1(C(=O)NC(=O)NC1=O)C1C(C)CC(C)CN31` (racemic), the MIC turned out to be 25 µM (≈ 10 µg/mL).

For `COCc1noc2c(F)c3c(cc12)CC1(C(=O)NC(=O)NC1=O)C1C(C)OC(C)CN31` (racemic), the MIC was found to be 3.1 µM (≈ 1.34 µg/mL).

Compound `Cc1noc2c(Cl)c3c(cc12)CC1(C(=O)NC(=O)NC1=O)C1C(C)OC(C)CN31` (racemic) came in with an MIC of 6.2 µM (≈ 2.6 µg/mL).

The next data set concerns Staphylococcus aureus. In words: Antimicrobial activity against methicillin-resistant and quinolone-resistant Staphylococcus aureus by broth microdilution method. The class given is functional. An outline of the steps:
as §1
Compound `CC1CN2c3c(cc4c(C5CC5)noc4c3F)CC3(C(=O)NC(=O)NC3=O)C2C(C)O1` (racemic) gave an MIC of 12 µM (≈ 5.14 µg/mL).

Take `Cc1noc2c(F)c3c(cc12)CC1(C(=O)NC(=O)NC1=O)C1C(C)CC(C)CN31` (racemic): the MIC was 25 µM (≈ 10 µg/mL).

Regarding `COCc1noc2c(F)c3c(cc12)CC1(C(=O)NC(=O)NC1=O)C1C(C)OC(C)CN31` (racemic), the MIC came out at 6.2 µM (≈ 2.68 µg/mL).

Take `Cc1noc2c(Cl)c3c(cc12)CC1(C(=O)NC(=O)NC1=O)C1C(C)OC(C)CN31` (racemic): the MIC worked out at 12 µM (≈ 5.03 µg/mL).

The next data set deals with Haemophilus influenzae. In words: Antimicrobial activity against Haemophilus influenzae by broth microdilution method. The data set is classed as functional. A digest of the protocol:
as §1
`CC1CN2c3c(cc4c(C5CC5)noc4c3F)CC3(C(=O)NC(=O)NC3=O)C2C(C)O1` (racemic): the MIC stood at 3.1 µM (≈ 1.33 µg/mL).

For the compound `Cc1noc2c(F)c3c(cc12)CC1(C(=O)NC(=O)NC1=O)C1C(C)CC(C)CN31` (racemic), the MIC was more than 200 µM.

Consider `COCc1noc2c(F)c3c(cc12)CC1(C(=O)NC(=O)NC1=O)C1C(C)OC(C)CN31` (racemic), for which the MIC is 12 µM (≈ 5.19 µg/mL).

For the compound `Cc1noc2c(Cl)c3c(cc12)CC1(C(=O)NC(=O)NC1=O)C1C(C)OC(C)CN31` (racemic), the MIC was 3.1 µM (≈ 1.3 µg/mL).

A further data set concerns Escherichia coli. In words: Antimicrobial activity against Escherichia coli by broth microdilution method. The data set is classed as functional. A digest of the protocol: as §1
Compound `CC1CN2c3c(cc4c(C5CC5)noc4c3F)CC3(C(=O)NC(=O)NC3=O)C2C(C)O1` (racemic) came in with an MIC of 100 µM (≈ 42.8 µg/mL).

On to `Cc1noc2c(F)c3c(cc12)CC1(C(=O)NC(=O)NC1=O)C1C(C)CC(C)CN31` (racemic), for which the MIC turned out to be 50 µM (≈ 20 µg/mL).

Consider `COCc1noc2c(F)c3c(cc12)CC1(C(=O)NC(=O)NC1=O)C1C(C)OC(C)CN31` (racemic), for which the MIC came to 200 µM (≈ 86.5 µg/mL).

As for `Cc1noc2c(Cl)c3c(cc12)CC1(C(=O)NC(=O)NC1=O)C1C(C)OC(C)CN31` (racemic), the MIC was found to be 200 µM (≈ 83.8 µg/mL).

The subject of the next data set is Escherichia coli. Put plainly: Antimicrobial activity against tolC-deficient Escherichia coli by broth microdilution method. The data set is classed as functional. An outline of the steps:
as §1
`CC1CN2c3c(cc4c(C5CC5)noc4c3F)CC3(C(=O)NC(=O)NC3=O)C2C(C)O1` (racemic) came in with an MIC not above 0.2 µM.

Consider `Cc1noc2c(F)c3c(cc12)CC1(C(=O)NC(=O)NC1=O)C1C(C)CC(C)CN31` (racemic), for which the MIC came to 6.2 µM (≈ 2.48 µg/mL).

As to `COCc1noc2c(F)c3c(cc12)CC1(C(=O)NC(=O)NC1=O)C1C(C)OC(C)CN31` (racemic), the MIC was not above 0.2 µM.

In turn, `Cc1noc2c(Cl)c3c(cc12)CC1(C(=O)NC(=O)NC1=O)C1C(C)OC(C)CN31` (racemic) yielded an MIC not above 0.2 µM.

Another data set deals with Staphylococcus aureus. In words: Antimicrobial activity against methicillin-sensitive Staphylococcus aureus by broth microdilution method in presence of 50% human serum. The data set is classed as functional. An outline of the steps: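 CLSI broth microdilution against methicillin-sensitive S. aureus, run with 50% human serum added to the medium to reflect plasma protein binding. Values under 12.5 μM are averages of three or more replicates.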
On to `Cc1noc2c(F)c3c(cc12)CC1(C(=O)NC(=O)NC1=O)C1C(C)CC(C)CN31` (racemic), for which the MIC was 50 µM.

For the compound `Cc1noc2c(Cl)c3c(cc12)CC1(C(=O)NC(=O)NC1=O)C1C(C)OC(C)CN31` (racemic), the MIC is 50 µM.

(Values after ChEMBL document CHEMBL3352584, “Novel DNA gyrase inhibiting spiropyrimidinetriones with a benzisoxazole scaffold: SAR and in vivo characterization” (J Med Chem, 2014).)
